The entries come from a sample that favours hits as a whole.
T cruzi repl: T. cruzi replication inhibition. inhibition, % (concentration not given with the values). hit rate 1.4% among 300,000. T. cruzi beta-gal in NIH3T3, luminescence, 90 h;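 active = mean inhibition across valid replicates above about 55%, limit read from the data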;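 also: signal also drops with host cell toxicity which is not excluded here; 0% = plate median of DMSO wells and 100% = zero luminescence signal; higher percent means less beta-gal luminescence so fewer parasites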
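Incubation – ≥90 h infection period, 3 h prior cell attachment · System – NIH/3T3 fibroblasts plus reporter T. cruzi · Doses – compound pinned at 50 nL/well, DMSO · Read-out basis – percent inhibition of parasite-derived β-gal signal · Signal – luminescent β-galactosidase signal after 60 min lysis · Also added – 5000 T. cruzi trypomastigotes/well · Medium – Low-serum DMEM with 2% FBS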
MPTP inh: inhibitors of mitochondrial permeability transition pore. isolated mouse mitochondria, Ca2+ swelling absorbance, 30 min. inhibition, % at 10 µM. hit rate 1.4% among 360,000. AID 602449;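 active = inhibition of 50% or more, scaled per plate between neutral and stimulator controls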;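 also: 0% = DMSO wells given calcium and 100% = 1 mM EGTA wells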
Redox H2O2 prof: compounds producing H2O2 with reducing agent – biochemical, NIH compound library profiling, artefact control for MLSCN library redox annotation, primary screen | DTT-dependent redox cycling H2O2, phenol red/HRP absorbance; 100% = 100 µM peroxide control, 0% = buffer | activation, % at 10 µM | hit rate 0.03% among 200,000 | AID 878;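 active = activation of at least 50% relative to the plate's high and low controls in the primary single-dose screen; inactive = activation below 50%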;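 also: compound incubated with DTT at 0.8 mM final as the reducing agent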
L major viab: reduces viability of Leishmania major promastigotes; resazurin fluorescence viability; AID 1063; hit rate 9% among 200,000; inhibition, % at 10 µM; in the data active = inhibition above about 50%;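 also: promastigotes grown with compound for 44 hours at 28 °C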
Hep lipid drop: modulators of hepatic lipid droplet formation; AML12 mouse hepatocytes, oleate lipid droplets, BODIPY imaging; hit rate 0.4% among 240,000; AID 1656; inhibition, % at 6.5 µM;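 active = lipid droplet intensity inhibited by at least 50%, with more than 500 cells counted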
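Assay system: AML12 hepatocytes (mouse); Probe or stimulus: oleic acid at 100 µM to induce lipid droplet formation; Dosing: compound at 6.5 µM only; Schedule: compound with oleate, overnight; Detection: fluorescence imaging, 20x objective, two fields per well; Measure: % inhibition of lipid droplet signal.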
Starred values were filed as active, the others as inactive; . = no result shown.

SMILES	T cruzi repl	MPTP inh	Redox H2O2 prof	L major viab	Hep lipid drop
COc1ccc(CCNC(=O)CNS(=O)(=O)c2ccc(F)c(Cl)c2)cc1OC	10	2	.	.	-16
COc1ccc(N(C(C)=O)S(=O)(=O)c2cccc3cccnc23)cc1	-15	4	0	54*	-4
CCNC(=S)N1CCn2cccc2C1c1ccc(F)cc1 (centres undefined)	-10	0	0	-7	-3
O=c1oc2ccccc2c(NC(c2ccccc2)c2ccccc2)c1[N+](=O)[O-]	-4	-8	1	1	-17
COc1ccccc1C(=O)OCCNC(=O)Cn1cnc2c1c(=O)n(C)c(=O)n2C	-9	-2	0	-1	2
Cc1cc(/C=C(/C#N)c2cccc(F)c2)c(C)n1-c1cccnc1	26	1	-1	99*	-5
COc1ccccc1OCCn1cc(/C=C(\C#N)C(=O)NCc2ccco2)c2ccccc21	3	2	0	53*	0
c1ccc(COc2cccc(CNCc3cccs3)c2)cc1	3	4	0	98*	7
CCOc1cc(/C=N/O)ccc1OCc1ccc(C)cc1	22	1	0	61*	-29
COc1cccc(NC(=S)N(CCCN2CCCC2)Cc2cccn2Cc2ccc(Cl)cc2)c1	20	2	0	91*	4
CCCC[n+]1ccn(-c2nc3ccccc3nc2[N-]S(=O)(=O)c2ccccc2)c1	-9	-2	0	54*	8
Cc1cccc(NC(=O)c2ccc([N+](=O)[O-])o2)c1C	9	2	-1	97*	21
CC(=O)Nc1ccc(S(=O)(=O)Nc2cc(S(=O)(=O)N3CCCCC3)ccc2O)cc1	.	-1	.	.	.
CC(C)(C)C(=O)Nc1ccc(Cc2ccncc2)cc1	-1	0	.	.	.
Cc1nc2cc(N3CCN(C)CC3)c(NC(=O)Cc3ccccc3)cc2c(=O)n1Cc1ccccc1	34	-4	-3	89*	.
Fc1ccc(C(c2nnnn2C2CCCC2)N2CCN(Cc3ccncc3)CC2)cc1 (centres undefined)	2	-1	1	43	.
CCOC(=O)c1c(NC(=O)Nc2ccc(Cl)cc2)sc(C)c1C	-1	2	-3	-2	.
Cc1ccccc1OCCC(=O)OCC(=O)Nc1c(C)nn(-c2ccccc2)c1C	-8	1	.	.	.
CC(Oc1ccccc1)C(=O)NC1CCCCCCC1 (centres undefined)	7	-2	.	.	-18
C=CCc1ccc(OCCCCN2CC(C)OC(C)C2)c(OC)c1 (centres undefined)	13	0	0	98*	4
O=C(CN1CCOCC1)Nc1c2c(nc3ccccc13)N(Cc1ccccc1)CC2	-11	0	-3	-3	-5
COc1cc(C(=O)NCC(c2cccnc2)N2CCN(c3ccc(F)cc3)CC2)cc(OC)c1OC (centres undefined)	71*	0	-1	78*	26
CCS(=O)(=O)N1CCN(c2ccccn2)CC1	3	1	-1	92*	14
CCCCCCCOC(=O)C[N+](C)(C)CCOC1CC2CCC1(C)C2(C)C (centres undefined)	62*	17	1	100*	-15
O=C(O)CCC(=O)N(Cc1cccnc1)Cc1cccc(F)c1	.	-1	0	-7	.
SMILES	T cruzi repl	MPTP inh	Redox H2O2 prof	L major viab	Hep lipid drop
CCCCOc1ccc(/C=C/C2=CC(C)(C)NC(=S)N2)cc1OCC	70*	1	-1	20	-15
CNc1nc2c(C)cccn2c(=O)c1C=NCc1ccccc1	0	2	0	25	-4
Cc1ccc(C)c(S(=O)(=O)N2CCCC2CNC(=O)C(=O)NC2CC2)c1 (centres undefined)	-15	-1	.	.	.
CCOC(=O)Cn1nc(C)c(NC(=O)c2cccc([N+](=O)[O-])c2)c1C	5	2	0	-8	-2
Cc1ccc(-n2c(-c3ccc(Cl)cc3)c[n+]3c2CCC3)cc1	31	5	.	.	-67
O=C(COC(=O)c1ccc2c(c1)OCCO2)NC1CCCCC1	.	0	.	.	.
Cc1cccc(N2CCN(C(=O)c3ccc4ncsc4c3)CC2)c1C	.	-1	0	61*	11
COc1ccc(O)c(C(=O)CC(=O)c2ccc(F)cc2)c1	0	10	0	53*	9
O=C(N/N=C/c1ccccc1O)c1cccc(C(F)(F)F)c1	-18	36	-1	98*	-1
CC1=NN(c2ccccc2)C(=O)C1=Cc1ccccc1	.	11	.	.	.
Cc1ccnc(NS(=O)(=O)c2ccc(NC(=O)c3cc(-c4ccc(Br)cc4)nc4ccccc34)cc2)n1	28	3	0	-6	7
C/C(=N\NC(=O)Cc1ccccc1)c1ccc(Br)s1	-14	-1	.	.	-14
Cc1oc2cc3oc(=O)c(CCC(=O)N4C[C@H]5C[C@@H](C4)c4cccc(=O)n4C5)c(C)c3cc2c1C	25	-1	.	.	.
O=C(C1CC1)N1CCc2cc(S(=O)(=O)NC3CCN(Cc4ccccc4)CC3)ccc21	2	12	0	59*	.
Cc1ccc(CNC(=O)c2ccc3c(=O)c(O)c(-c4ccc(C)cc4)[nH]c3c2)cc1	60*	9	.	.	9
CC(C)N1C(=O)/C(=C\c2nc3ccccc3c(=O)n2-c2ccccc2)c2ccccc21	71*	0	0	99*	9
Cn1nc(C(=O)OCC(=O)Nc2cccc(S(=O)(=O)N3CCCC3)c2)c2ccccc2c1=O	6	12	.	.	1
CCCCc1nc2ccccc2c(=O)n1NC(=O)c1c(O)c2ccccc2n(C)c1=O	-10	4	0	73*	-1
Cc1c(NC(=O)C(C)N(c2ccccc2)S(C)(=O)=O)c(=O)n(-c2ccccc2)n1C (centres undefined)	0	0	-1	-1	3
COc1ccc(-c2nsc(SCC(=O)NCC3CCCO3)n2)cc1 (centres undefined)	-7	-4	0	-1	-23
O=C(Nc1nnc(/C=C/c2ccccc2)s1)c1ccco1	-26	1	.	.	-16
COc1ccc(-n2c(-c3ccc(Br)cc3)nc(=S)c3c2CCCC3)cc1	24	-2	0	-4	8
S=c1[nH]nc(-c2ccc3ccccc3n2)n1-c1ccccc1Cl	3	0	0	52*	-1
Cc1ccc(NC(C)C(=O)N/N=C/c2ccc([N+](=O)[O-])s2)cc1 (centres undefined)	82*	-1	-1	100*	-6
O=C(Nc1nc2ccc(S(=O)(=O)N3CCCCC3)cc2s1)c1ccncc1	17	7	4	2	-7
SMILES	T cruzi repl	MPTP inh	Redox H2O2 prof	L major viab	Hep lipid drop
CCSc1nnc(N2C(=O)CC(c3ccsc3)C3=C2CC(C)(C)CC3=O)s1 (centres undefined)	2	-2	-1	67*	27
CC(=O)c1cccc(NC(=O)c2ccc(-c3ccccc3[N+](=O)[O-])o2)c1	-16	8	0	75*	4
Cc1nn(CC(=O)Nc2c(F)c(F)cc(F)c2F)c(=O)c2cccn12	-11	2	.	.	18
CCOC(=O)C1CCN(C(=O)COC(=O)CNC(=O)c2ccc(OC)cc2)CC1	1	0	-2	-4	2
N#Cc1ccccc1S(=O)(=O)N1CCN(C(=O)[C@@H]2CCCN2C(=O)c2cccs2)CC1	.	1	.	.	.
N=c1oc2ccc(Br)cc2cc1C(=O)NCc1ccccc1	-2	0	.	.	-2
CCOC(=O)C1(CCc2ccccc2)CCN(Cc2nccn2CC)CC1	11	3	-1	31	4

Screens from PubChem BioAssay.
